Assay outcomes from PubChem.
The list is not random: actives were taken first. Their share in the collection is about 3.5%.
PAFAH2 FP inh: PAFAH2 (human) inhibition; actives 0.99% (n = 340,000); inhibition, % at 3.39 µM; Q99487; recombinant PAFAH2, FP-rhodamine activity probe, fluorescence polarization; AID 492956;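 active means inhibition above the mean over all tested compounds plus 3 SD, cut at about 30% in these data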;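 further: inhibitors block probe labeling of enzyme so polarization drops; 0% = enzyme with DMSO and 100% = wells lacking PAFAH2 protein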
PREPL inhibitor: inhibitors of human prolyl oligopeptidase-like enzyme PREPL | AID 2751 | Q4J6C6 | actives 0.68% (n = 320,000) | recombinant PREPL, fluorescence polarization activity-based probe | inhibition, % at 5.96 µM; in the data active means inhibition above about 43%;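 further: 0% = enzyme with DMSO and 100% = wells lacking enzyme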
PAFAH1B3 inh: blocks human PAF acetylhydrolase 1B catalytic subunit 3; recombinant PAFAH1B3, FP-rhodamine probe, fluorescence polarization; inhibition, % at 3.39 µM; actives 0.28% (n = 340,000);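 active means inhibition above the screen-wide average of all tested compounds plus 3 SD, cut at about 25% in these data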;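 further: 0% = enzyme with DMSO only and 100% = wells lacking PAFAH1B3 protein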
Target sequence (Q15102 whole entry, looked up): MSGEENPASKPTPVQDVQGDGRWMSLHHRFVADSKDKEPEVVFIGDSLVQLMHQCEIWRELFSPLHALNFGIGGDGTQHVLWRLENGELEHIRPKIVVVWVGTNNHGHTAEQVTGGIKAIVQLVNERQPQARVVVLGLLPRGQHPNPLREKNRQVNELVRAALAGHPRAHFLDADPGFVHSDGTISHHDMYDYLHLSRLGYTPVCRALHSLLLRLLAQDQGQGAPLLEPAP
Apaf-1 inh: inhibitors of human Apaf-1 apoptosome; inhibition, % at 20 µM; actives 0.71% (n = 330,000); O14727; reconstituted apoptosome caspase-3 activity, DEVD-Rh110 fluorescence; active means inhibition of at least 40% at 20 µM;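 further: plate controls were DMSO wells for no effect and DEVD-CHO caspase inhibitor wells for full effect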
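Assay system – apoptosome proteins · Medium – Hepes buffer, pH 7.5 · Also added – cytochrome c with DEVD-Rh110 · Timing – 30 min compound preincubation, 50 min activation, room temperature · Detection – Rh110 fluorescence, excitation 480 nm, emission 540 nm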
pPAFAH FP inh: inhibitors of human plasma PAF acetylhydrolase (pPAFAH); Q13093; inhibition, % at 3.39 µM; actives 1.5% (n = 330,000); recombinant pPAFAH, FP-rhodamine probe fluorescence polarization;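 active means inhibition above the mean inhibition across the screen plus 3 SD, cut at about 25% in these data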;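 further: inhibitors block binding of the rhodamine activity-based probe so polarization drops; 0% = enzyme with DMSO and 100% = wells lacking pPAFAH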
PAFAH1B2 inh: PAFAH1B2 (human) inhibition | AID 492953 | recombinant PAFAH1B2, FP-rhodamine activity probe, fluorescence polarization | actives 1.2% (n = 340,000) | P68402 | inhibition, % at 3.39 µM;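 active means inhibition above the mean of all tested compounds plus 3 SD, cut at about 24% in these data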;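 further: 0% = enzyme with DMSO and 100% = wells lacking PAFAH1B2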
Target sequence (P68402 whole entry, looked up): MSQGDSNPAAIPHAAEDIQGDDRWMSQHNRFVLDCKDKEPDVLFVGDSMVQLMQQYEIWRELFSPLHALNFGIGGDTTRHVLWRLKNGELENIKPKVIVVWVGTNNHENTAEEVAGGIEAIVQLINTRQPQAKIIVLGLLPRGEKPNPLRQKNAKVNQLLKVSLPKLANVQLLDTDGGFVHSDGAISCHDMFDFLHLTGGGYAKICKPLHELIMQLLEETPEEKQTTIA
pPAFAH FP conf: confirmation of human plasma PAF acetylhydrolase (pPAFAH) inhibitors; shares compounds with pPAFAH FP inh; recombinant pPAFAH, FP-Rh probe fluorescence polarization; inhibition, % at 3.39 µM; actives 72% (n = 2,300);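 active means mean inhibition of the triplicate above the hit cutoff set for the earlier primary screen, cut at about 25% in these data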;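 further: 0% = enzyme with DMSO and 100% = wells lacking pPAFAH enzyme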
Apaf-1 inh conf2: Apaf-1 inhibition, single-dose confirmed; actives 25% (n = 1,800); AID 504614; reconstituted apoptosome, caspase-3 DEVD-Rh110 fluorescence; shares compounds with Apaf-1 inh; inhibition, % at 20 µM;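 active means mean inhibition of at least 40% at 20 µM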;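 further: plate controls were DMSO wells for no effect and DEVD-CHO caspase inhibitor control wells for full effect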
Rh110 interf inh: counter-screen for Apaf-1 inhibitors: fluorescence interference; Rh110 fluorescence interference, quenched caspase reaction; activation (fluorescence interference), % at 20 µM; shares compounds with Apaf-1 inh; 1,800 tested, under 10 active;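 active means signal rise of 40% or more at 20 µM, treated as a fluorescence artifact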
Fluor interf inh: counter-screen for Apaf-1 inhibitors: fluorescence interference, dose response; shares compounds with Apaf-1 inh; fluorescence interference counterscreen, Apaf-1 assay format; 460 tested, under 10 active; IC50, µM; AID 588538; call rule not given here
Starred values were filed as active, the others as inactive.

`COc1ccc(-n2nc(C(=O)NCC(=O)Nc3ccc(F)cc3)c3ccccc3c2=O)cc1` gave PAFAH2 FP inh -10.7, PREPL inhibitor -1.8, PAFAH1B3 inh 4.8, Apaf-1 inh 26.2, pPAFAH FP inh -4.3 and PAFAH1B2 inh 2.6.
`Cc1ccc(C)n1-c1ccc(C(=O)NCc2cccnc2)cc1` gave PAFAH2 FP inh -2.5, PREPL inhibitor 3.3, PAFAH1B3 inh 0.1, Apaf-1 inh 0.7, pPAFAH FP inh 5.9 and PAFAH1B2 inh 2.6.
Screening O=C(Nc1cc2c(=O)n(-c3ccc(Oc4ccccc4)cc3)ccc2oc1=O)c1ccccc1 returned PAFAH2 FP inh 6.6, PREPL inhibitor -2.8, PAFAH1B3 inh 12.2, Apaf-1 inh 9.5, pPAFAH FP inh 3.4 and PAFAH1B2 inh 6.5.
`O=C(COC(=O)c1ccc(Cl)nc1)NC1CCCCCC1` gave PAFAH2 FP inh 22.9, PREPL inhibitor 1.7, PAFAH1B3 inh -5.5, Apaf-1 inh -8.2, pPAFAH FP inh 4.2 and PAFAH1B2 inh -0.8.
CCOC(=O)N1CCN(c2cc(NCCC(=O)O)c3c4c(onc24)-c2ccccc2C3=O)CC1 was read as PAFAH2 FP inh -7.5, PREPL inhibitor 20.8, PAFAH1B3 inh 8.4, Apaf-1 inh 75.2*, pPAFAH FP inh 54.9*, PAFAH1B2 inh -2.8, pPAFAH FP conf 37.3*, Apaf-1 inh conf2 53.6*, Rh110 interf inh -7.7 and Fluor interf inh 6.25*.
Screening Cc1cc(SCc2ccc(Cl)cc2Cl)nc(=O)[nH]1 returned PAFAH2 FP inh 12.8, PREPL inhibitor -3.8, PAFAH1B3 inh -2.7, Apaf-1 inh 10.2, pPAFAH FP inh 13.6 and PAFAH1B2 inh 3.5.
For O=C1CC(c2ccc(O)c(O)c2)Oc2c1ccc(O)c2O (centres undefined) the results were PAFAH2 FP inh 50.4*, PREPL inhibitor 40.1, PAFAH1B3 inh 18.7, Apaf-1 inh -22.9, pPAFAH FP inh 59.6*, PAFAH1B2 inh 11.8 and pPAFAH FP conf 60.0*.
For C#CCOCCOCCOCCNc1nc(N2CCN(C(=O)[C@H](CCCCN)n3cc(C(N)CO)nn3)CC2)nc(N2CCN(C(=O)[C@H](CCC(=O)O)n3cc(C(N)Cc4ccc(O)cc4)nn3)CC2)n1 (some centres undefined) the results were Apaf-1 inh 14.5.
`O=C(O)CCCNc1cc(N2CCN(C(=O)c3ccco3)CC2)c2noc3c2c1C(=O)c1ccccc1-3` gave PAFAH2 FP inh 21.0, PREPL inhibitor 32.5, PAFAH1B3 inh 18.0, Apaf-1 inh 59.9*, pPAFAH FP inh 57.1*, PAFAH1B2 inh 14.0, pPAFAH FP conf 30.8*, Apaf-1 inh conf2 28.0 and Rh110 interf inh 0.8.
For CCNc1ccccc1CP(=O)(c1ccccc1)c1ccccc1O (centres undefined) the results were PREPL inhibitor 50.6*, Apaf-1 inh 86.5*, pPAFAH FP inh 42.1*, pPAFAH FP conf 7.8, Apaf-1 inh conf2 12.3 and Rh110 interf inh -0.7.
CCCCCCCCCCCCN1[C@@H](CC(=O)O)c2cc(C(F)(F)F)ccc2S1(=O)=O was read as PAFAH2 FP inh 11.0, PREPL inhibitor 0.9, PAFAH1B3 inh 3.3, Apaf-1 inh 41.1*, pPAFAH FP inh 43.8*, PAFAH1B2 inh 23.4, pPAFAH FP conf 41.4*, Apaf-1 inh conf2 26.3 and Rh110 interf inh 8.1.
For CCCc1cc(=O)[nH]c(SCCc2ccccc2)n1 the results were PAFAH2 FP inh 4.4, PREPL inhibitor -6.3, PAFAH1B3 inh 1.5, Apaf-1 inh -4.4, pPAFAH FP inh 11.0 and PAFAH1B2 inh 2.9.
For Cc1cccc(Nc2ccncc2S(=O)(=O)NC(=O)NC(C)C)c1 the results were PAFAH2 FP inh 5.0, PREPL inhibitor -1.2, PAFAH1B3 inh 2.5, Apaf-1 inh 0.4, pPAFAH FP inh -0.9 and PAFAH1B2 inh 2.4.
`COc1ccc(CCNC(=O)c2ccc3nc(-c4ccco4)c(-c4ccco4)nc3c2)cc1OC` gave PAFAH2 FP inh 23.4, PREPL inhibitor 16.6, PAFAH1B3 inh 22.2, Apaf-1 inh 55.5*, pPAFAH FP inh 44.0*, PAFAH1B2 inh 11.4 and pPAFAH FP conf 20.1.
Screening CC(=O)c1cccc(-c2ccc3c(=O)[nH]c(Nc4ccccc4)cc3c2)c1 returned PAFAH2 FP inh 23.2, PREPL inhibitor 28.6, PAFAH1B3 inh 52.5*, Apaf-1 inh 96.2*, pPAFAH FP inh 48.5*, PAFAH1B2 inh 12.9, pPAFAH FP conf 27.7*, Apaf-1 inh conf2 87.8* and Rh110 interf inh 8.5.
`CC(C)[C@H](N[C@@H](C)c1ccccc1)c1c(O)ccc2ccccc12` gave PAFAH2 FP inh -2.9, PREPL inhibitor 3.7, PAFAH1B3 inh 11.8, Apaf-1 inh 16.6, pPAFAH FP inh 6.0 and PAFAH1B2 inh 16.2.
COc1ccc(NC(=O)CC2CC3CCC2C3)cc1S(=O)(=O)N1CCOCC1 (centres undefined) was read as PAFAH2 FP inh 6.2, PREPL inhibitor 12.2, PAFAH1B3 inh 6.8, Apaf-1 inh 5.7, pPAFAH FP inh 4.2 and PAFAH1B2 inh 7.9.
O=C(CCO)c1ccc(O)cc1 was read as PAFAH2 FP inh 14.4, PREPL inhibitor 12.0, PAFAH1B3 inh 11.3, Apaf-1 inh -22.5, pPAFAH FP inh 36.9*, PAFAH1B2 inh 7.2 and pPAFAH FP conf 17.2.
Screening CCc1ccc(S(=O)(=O)/N=C2\C=C(Nc3cccc(C(=O)O)c3)C(=O)c3ccccc32)cc1 returned PAFAH2 FP inh 62.2*, PREPL inhibitor 37.8, PAFAH1B3 inh 62.7*, Apaf-1 inh 90.7*, pPAFAH FP inh 37.4*, PAFAH1B2 inh 38.9*, pPAFAH FP conf 40.1*, Apaf-1 inh conf2 89.6*, Rh110 interf inh 9.7 and Fluor interf inh >100.
`O=C(CNC(c1ccccc1)c1ccccc1)NCc1ccccc1Cl` gave PAFAH2 FP inh -8.7, PREPL inhibitor 3.3, PAFAH1B3 inh 1.9, Apaf-1 inh 24.9, pPAFAH FP inh 2.9 and PAFAH1B2 inh 5.4.
Cc1cccc(C)c1NC(=O)CSc1nnc(-c2ccco2)c(-c2ccco2)n1 was read as PAFAH2 FP inh 45.3*, PREPL inhibitor 17.2, PAFAH1B3 inh 17.8, Apaf-1 inh 41.7*, pPAFAH FP inh 58.5*, PAFAH1B2 inh 3.6, pPAFAH FP conf 22.9, Apaf-1 inh conf2 26.9 and Rh110 interf inh 1.7.
For O=C(COC(=O)c1ccco1)c1ccc(S(=O)(=O)N2CCCCC2)cc1 the results were PAFAH2 FP inh 2.2, PREPL inhibitor -2.9, PAFAH1B3 inh 7.5, Apaf-1 inh -0.2, pPAFAH FP inh 6.9 and PAFAH1B2 inh 0.5.
